The term pA2 denotes the negative logarithm of the molar antagonist concentration that doubles the agonist concentration needed for the same response. Read a high pA2 as a more potent antagonist.

Each structure is given as a SMILES string. Where only a bound is given, the exact number is not on record here.

Test [1] addresses 5-hydroxytryptamine receptor 2A (Rattus norvegicus) (UniProt P14842). As to the kind of experiment: Effectiveness in blocking 5-HT2A receptor-mediated contractions of rat tail artery. It counts as functional, tissue-based. In short, it runs like this:
(§1)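 Endothelium-denuded rat ventral caudal artery segments (4–5 mm), isometric, resting force 5 mN. Segments were primed once with 5-HT 1 μM during 120 min equilibration. Prazosin 30 nM and cocaine 6 μM were present throughout. Two cumulative 5-HT curves were run 60 min apart, the second after 30–60 min with antagonist. pKP by Marano–Kaumann; pA2 by Schild or as apparent pA2. Mean ± SEM, n segments, ≥2 animals.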

Test [2] is described as follows: Specificity towards 5-HT2A receptor to that of alpha-1 adrenoceptor. Format: functional.
Test [3] deals with T1, Adrenergic receptor alpha-1 (Rattus norvegicus, UniProt P15823+P23944+P43140).
T1 sequence (P15823 whole entry): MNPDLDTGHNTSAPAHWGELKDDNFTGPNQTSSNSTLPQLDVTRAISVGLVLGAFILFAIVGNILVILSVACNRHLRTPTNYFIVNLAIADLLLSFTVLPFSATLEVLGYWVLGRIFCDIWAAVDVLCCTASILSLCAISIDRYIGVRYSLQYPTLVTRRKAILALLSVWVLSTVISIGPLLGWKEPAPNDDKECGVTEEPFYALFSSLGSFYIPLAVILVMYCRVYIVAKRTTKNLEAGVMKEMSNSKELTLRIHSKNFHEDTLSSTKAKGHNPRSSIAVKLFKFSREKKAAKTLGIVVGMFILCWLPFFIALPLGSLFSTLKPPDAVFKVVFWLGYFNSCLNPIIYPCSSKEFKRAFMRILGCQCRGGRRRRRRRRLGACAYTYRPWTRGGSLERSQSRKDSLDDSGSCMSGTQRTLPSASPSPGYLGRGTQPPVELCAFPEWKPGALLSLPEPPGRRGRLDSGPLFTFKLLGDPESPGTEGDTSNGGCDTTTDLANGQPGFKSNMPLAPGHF
T1 sequence (P23944 whole entry): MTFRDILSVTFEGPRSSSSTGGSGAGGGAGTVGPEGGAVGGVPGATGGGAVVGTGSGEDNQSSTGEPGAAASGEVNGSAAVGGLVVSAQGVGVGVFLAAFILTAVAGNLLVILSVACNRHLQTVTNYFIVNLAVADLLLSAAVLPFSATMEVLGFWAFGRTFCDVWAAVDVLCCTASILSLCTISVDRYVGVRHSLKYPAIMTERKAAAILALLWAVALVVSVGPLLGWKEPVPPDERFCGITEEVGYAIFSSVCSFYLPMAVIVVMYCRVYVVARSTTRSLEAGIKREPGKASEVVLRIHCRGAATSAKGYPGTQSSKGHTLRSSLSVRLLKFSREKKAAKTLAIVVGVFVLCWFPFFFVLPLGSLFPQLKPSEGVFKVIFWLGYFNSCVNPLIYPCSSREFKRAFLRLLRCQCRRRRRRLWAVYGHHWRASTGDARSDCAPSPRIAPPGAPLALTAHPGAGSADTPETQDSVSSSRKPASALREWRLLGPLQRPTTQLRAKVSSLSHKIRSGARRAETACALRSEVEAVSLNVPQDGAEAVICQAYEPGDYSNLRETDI
T1 sequence (P43140 whole entry): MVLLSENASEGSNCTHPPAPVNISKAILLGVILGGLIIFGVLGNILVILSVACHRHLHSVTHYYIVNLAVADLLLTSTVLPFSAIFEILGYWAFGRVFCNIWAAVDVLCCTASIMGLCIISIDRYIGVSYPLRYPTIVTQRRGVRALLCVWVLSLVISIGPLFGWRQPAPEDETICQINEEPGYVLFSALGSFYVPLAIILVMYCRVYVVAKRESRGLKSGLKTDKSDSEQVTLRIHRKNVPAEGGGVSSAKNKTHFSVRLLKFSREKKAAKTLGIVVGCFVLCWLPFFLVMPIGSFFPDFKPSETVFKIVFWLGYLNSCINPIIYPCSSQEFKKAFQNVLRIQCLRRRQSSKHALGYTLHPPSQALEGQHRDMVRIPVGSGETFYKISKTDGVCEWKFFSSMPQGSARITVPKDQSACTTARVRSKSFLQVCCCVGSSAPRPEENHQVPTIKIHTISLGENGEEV
As to the kind of experiment: Ability to block alpha-1 adrenergic receptor-mediated contractions of rat aorta. Format: functional. In short, it runs like this: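 Endothelium-denuded rat thoracic aorta rings (4–6 mm) in modified Krebs-Henseleit, 37 °C, 95% O2/5% CO2, with (R,S)-propranolol 1 μM. Resting force 20 mN. During 140 min equilibration, rings were stimulated twice with (R)-phenylephrine 100 nM. Two cumulative phenylephrine contraction curves were run, without and then with antagonist added 30 min before.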

For test [4], the target named is 5-hydroxytryptamine receptor 2A (Rattus norvegicus, UniProt P14842). In words: Blocking 5-HT2A receptor-mediated contractions of rat tail artery. It counts as functional, tissue-based. Particulars: read-out: pA2 (converted). The essentials: as §1
Sequence of 5-hydroxytryptamine receptor 2A (P14842 whole entry): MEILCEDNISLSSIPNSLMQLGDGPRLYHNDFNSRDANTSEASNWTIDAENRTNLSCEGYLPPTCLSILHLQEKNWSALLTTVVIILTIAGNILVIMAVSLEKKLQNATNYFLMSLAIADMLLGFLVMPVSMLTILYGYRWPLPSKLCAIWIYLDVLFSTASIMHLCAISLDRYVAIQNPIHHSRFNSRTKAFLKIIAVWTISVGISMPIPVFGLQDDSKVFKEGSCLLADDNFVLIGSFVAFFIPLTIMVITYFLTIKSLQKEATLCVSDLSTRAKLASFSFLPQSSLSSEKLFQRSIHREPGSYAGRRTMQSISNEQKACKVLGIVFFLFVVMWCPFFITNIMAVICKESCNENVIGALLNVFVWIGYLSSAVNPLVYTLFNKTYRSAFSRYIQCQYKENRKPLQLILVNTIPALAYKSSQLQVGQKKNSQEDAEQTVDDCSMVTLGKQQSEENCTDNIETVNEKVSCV

Sequence of 5-hydroxytryptamine receptor 2A (Rattus norvegicus) (P14842 whole entry): as above

In turn, `CN1C[C@H](COC(=O)C2CCC2)C[C@@H]2c3cccc4[nH]cc(c34)C[C@H]21.O=C(O)/C=C\C(=O)O` gave a pKp in test [1] of 7.3. This molecule displayed a Specificity in test [2] of 5. This molecule had a pA2 in test [3] of 6.59.
Regarding `CC1=C[C@@H]2c3cccc4c3c(cn4C(C)C)C[C@H]2N(C)C1.O=C(O)/C=C\C(=O)O`, in test [4], the Kb is 1.45 nM. The same molecule came in with a Specificity in test [2] of 316. In test [3], this molecule displayed a pA2 of 6.34.
The corresponding values for `COC1CCC(C(=O)OCC2=C[C@@H]3c4cccc5[nH]cc(c45)C[C@H]3N(C)C2)CC1.O=C(O)/C=C\C(=O)O` (stereo partly specified) are 47.9 nM, 12 and 6.32.
The corresponding values for `CC(C)n1cc2c3c(cccc31)[C@H]1C=C(COC(=O)C3CCCC3)CN(C)[C@@H]1C2.O=C(O)/C=C\C(=O)O` are 8.91 nM, 1440 and 4.89.
For the molecule `CC(C)n1cc2c3c(cccc31)[C@H]1C=C(COC(=O)C3CCCCCC3)CN(C)[C@@H]1C2.O=C(O)/C=C\C(=O)O`, in test [4], the Kb is 17 nM. This molecule also came in with a Specificity in test [2] of over 1860. In test [3], this molecule had a pA2 of under 4.5.
Taken in the same sequence, the figures for `CN1CC(COC(=O)C2CCCCC2)=C[C@@H]2c3cccc4[nH]cc(c34)C[C@H]21.O=C(O)/C=C\C(=O)O` were 39.8 nM, 32 and 5.89.
Taken in the same sequence, the figures for `CC(C)n1cc2c3c(cccc31)C1=C[C@@H](COC(=O)C3CC3)CN(C)[C@@H]1C2.O=C(O)/C=C\C(=O)O` were 1.82 nM, 4570 and 5.08.
Taken in the same sequence, the figures for `CC(C)n1cc2c3c(cccc31)[C@H]1C[C@@H](COC(=O)C3CCCCC3)CN(C)[C@@H]1C2.O=C(O)/C=C\C(=O)O` were 72.4 nM, 355 and 4.59.
For the molecule `CO[C@H]1CC[C@H](C(=O)OCC2=C[C@@H]3c4cccc5c4c(cn5C(C)C)C[C@H]3N(C)C2)CC1.O=C(O)/C=C\C(=O)O`, the Kb in test [4] is 7.41 nM. In test [2], the Specificity is 2880. This molecule yielded a pA2 in test [3] of 4.67.
Consider `CC(C)n1cc2c3c(cccc31)[C@H]1C[C@@H](COC(=O)C3CCC3)CN(C)[C@@H]1C2.O=C(O)/C=C\C(=O)O`, for which, in test [4], the Kb is 8.71 nM. In test [2], the Specificity worked out at 2950. In test [3], this molecule returned a pA2 of 4.59.
Molecule `CN1C[C@H](COC(=O)C2CCCCCC2)C[C@@H]2c3cccc4[nH]cc(c34)C[C@H]21.O=C(O)/C=C\C(=O)O` displayed a pKp in test [1] of 7.1. In test [2], this molecule had a Specificity of 174. Moreover, in test [3], the pA2 is reported as 4.86.
On to `CC(C)n1cc2c3c(cccc31)C1=C[C@@H](COC(=O)C3CCC3)CN(C)[C@@H]1C2.O=C(O)/C=C\C(=O)O`, for which, in test [4], the Kb is 6.03 nM. For the same molecule, the Specificity in test [2] stood at 2950. Further, the pA2 in test [3] is recorded as 4.75.
Taken in the same sequence, the figures for `CC(C)n1cc2c3c(cccc31)[C@H]1C[C@@H](C)CN(C)[C@@H]1C2.O=C(O)/C=C\C(=O)O` were 3.16 nM, 63 and 6.7.
Taken in the same sequence, the figures for `CO[C@H]1CC[C@H](C(=O)OCC2=C[C@@H]3c4cccc5[nH]cc(c45)C[C@H]3N(C)C2)CC1.O=C(O)/C=C\C(=O)O` were 57.5 nM, 17 and 6.
Turning to `CN1C[C@H](COC(=O)C2CC2)C[C@@H]2c3cccc4[nH]cc(c34)C[C@H]21.O=C(O)/C=C\C(=O)O`, the pKp in test [1] is 7.67. Moreover, the Specificity in test [2] turned out to be 3. Moreover, the pA2 in test [3] was 7.2.
Taken in the same sequence, the figures for `CN1C[C@H](COC(=O)C2CCCCC2)C[C@@H]2c3cccc4[nH]cc(c34)C[C@H]21.O=C(O)/C=C\C(=O)O` were 7.34, 52 and 5.62.
For `CC(C)n1cc2c3c(cccc31)C1=C[C@@H](COC(=O)C3CCCCC3)CN(C)[C@@H]1C2.O=C(O)/C=C\C(=O)O`, the Kb in test [4] is 12 nM. This molecule also displayed a Specificity in test [2] of 1410. The molecule also came in with a pA2 in test [3] of 4.77.
With `CC(C)n1cc2c3c(cccc31)[C@H]1C[C@@H](COC(=O)C3CCCC3)CN(C)[C@@H]1C2.O=C(O)/C=C\C(=O)O`, in test [4], the Kb is 22.4 nM. This molecule also gave a Specificity in test [2] of 933. In addition, in test [3], the pA2 stood at 4.68.
Taken in the same sequence, the figures for `CC(C)n1cc2c3c(cccc31)[C@H]1C[C@@H](COC(=O)C3CCCCCC3)CN(C)[C@@H]1C2.O=C(O)/C=C\C(=O)O` were 89.1 nM, 186 and 4.78.
Taken in the same sequence, the figures for `CN1CC(COC(=O)C2CCCC2)=C[C@@H]2c3cccc4[nH]cc(c34)C[C@H]21.O=C(O)/C=C\C(=O)O` were 49 nM, 21 and 5.99.
Taken in the same sequence, the figures for `CN1CC(COC(=O)C2CCC2)=C[C@@H]2c3cccc4[nH]cc(c34)C[C@H]21.O=C(O)/C=C\C(=O)O` were 77.6 nM, 5 and 6.42.
Take `CC(C)n1cc2c3c(cccc31)[C@H]1C=C(COC(=O)C3CCC3)CN(C)[C@@H]1C2.O=C(O)/C=C\C(=O)O`: in test [4], the Kb was 9.33 nM. The molecule further had a Specificity in test [2] of 2180. Besides, the pA2 in test [3] is 4.69.
For `CC(C)n1cc2c3c(cccc31)C1=C[C@@H](COC(=O)C3CCCC3)CN(C)[C@@H]1C2.O=C(O)/C=C\C(=O)O`, the Kb in test [4] is 5.62 nM. The molecule also returned a Specificity in test [2] of 4790. In test [3], the pA2 worked out at 4.57.
`CC(C)n1cc2c3c(cccc31)[C@H]1C=C(COC(=O)C3CCCCC3)CN(C)[C@@H]1C2.O=C(O)/C=C\C(=O)O`: the Kb in test [4] is 15.8 nM. The Specificity in test [2] turned out to be 1410. Besides, in test [3], the pA2 is on record as 4.65.
The corresponding values for `COC1CCC(C(=O)OCC2=C[C@@H]3c4cccc5c4c(cn5C(C)C)C[C@H]3N(C)C2)CC1.O=C(O)/C=C\C(=O)O` (stereo partly specified) are 11.5 nM, 1260 and 4.84.
On to `CN1C[C@H](COC(=O)C2CCCC2)C[C@@H]2c3cccc4[nH]cc(c34)C[C@H]21.O=C(O)/C=C\C(=O)O`, for which, in test [1], the pKp worked out at 7.5. Further, the Specificity in test [2] amounted to 35. This molecule registered a pA2 in test [3] of 5.95.
For `CN1CC(COC(=O)C2CCCCCC2)=C[C@@H]2c3cccc4[nH]cc(c34)C[C@H]21.O=C(O)/C=C\C(=O)O`, in test [4], the Kb was 10.7 nM. The same molecule came in with a Specificity in test [2] of 832. The same molecule came in with a pA2 in test [3] of 5.05.

The values above are taken from ChEMBL document CHEMBL1132168, “Cycloalkanecarboxylic esters derived from lysergol, dihydrolysergol-I, and elymoclavine as partial agonists and antagonists at rat 5-HT2A receptors: pharmacological evidence that the indolo[4,3-fg]quinoline system of the ergolines is responsible for high 5-HT2A receptor affinity” (J Med Chem, 1999).
